Test results published in ChEMBL document CHEMBL1687823, “PA-824 exhibits time-dependent activity in a murine model of tuberculosis” (Antimicrob Agents Chemother, 2011).

How the values were obtained:
Mus musculus = assay: Toxicity in BALB/c mouse assessed as adverse effect up to 1456 mg/kg, po administered as single dose; format: organism-based; design: route oral; details: in vivo
How it was run: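 Uninfected 6-week female BALB/c mice received single oral gavage doses of 3–1,458 mg/kg as a cyclodextrin-micelle suspension. Three mice per time point were bled by cardiac puncture under isoflurane at 0.5–120 h. Serum levels were measured by validated HPLC-UV (standards 0.20–50 µg/ml).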

[1] = system: Mycobacterium tuberculosis; assay: fT>MIC for >= 1 log reduction in CFU count in Mycobacterium tuberculosis H37Rv in using simulated dose of at 200 mg assessed as time during compound concentration exceeds MIC of 0.03125 ug/ml assuming 5% unbound compound concentration by one compartment human pharmacokinetic model; format: functional
How it was run: (§1)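 A one-compartment PK model was fitted to human data to get median parameters. It simulated steady-state total and free concentrations for 100, 200 or 400 mg once daily, assuming 5, 7, 10 or 15% unbound drug. Free T>MIC was computed against MICs of 0.03125–0.25 µg/ml and compared with the mouse-derived T>MIC target for 1-log10 kill.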

[2] = system: Mycobacterium tuberculosis; assay: fT>MIC for >= 1 log reduction in CFU count in Mycobacterium tuberculosis H37Rv in using simulated dose of at 400 mg assessed as time during compound concentration exceeds MIC of 0.03125 ug/ml assuming 7% unbound compound concentration by one compartment human pharmacokinetic model; format: functional; how it was run: as §1
[3] = system: Mycobacterium tuberculosis; assay: fT>MIC for >= 1 log reduction in CFU count in Mycobacterium tuberculosis H37Rv in using simulated dose of at 100 mg assessed as time during compound concentration exceeds MIC of 0.03125 ug/ml assuming 10% unbound compound concentration by one compartment human pharmacokinetic model; format: functional; how it was run: as §1
[4] = system: Mycobacterium tuberculosis; assay: fT>MIC for >= 1 log reduction in CFU count in Mycobacterium tuberculosis H37Rv in using simulated dose of at 100 mg assessed as time during compound concentration exceeds MIC of 0.06250 ug/ml assuming 5% unbound compound concentration by one compartment human pharmacokinetic model; format: functional; how it was run: as §1
[5] = system: Mycobacterium tuberculosis; assay: fT>MIC for >= 1 log reduction in CFU count in Mycobacterium tuberculosis H37Rv in using simulated dose of at 200 mg assessed as time during compound concentration exceeds MIC of 0.06250 ug/ml assuming 5% unbound compound concentration by one compartment human pharmacokinetic model; format: functional; how it was run: as §1
[6] = system: Mycobacterium tuberculosis; assay: fT>MIC for >= 1 log reduction in CFU count in Mycobacterium tuberculosis H37Rv in using simulated dose of at 200 mg assessed as time during compound concentration exceeds MIC of 0.06250 ug/ml assuming 15% unbound compound concentration by one compartment human pharmacokinetic model; format: functional; how it was run: as §1
[7] = system: Mycobacterium tuberculosis; assay: fT>MIC for >= 1 log reduction in CFU count in Mycobacterium tuberculosis H37Rv in using simulated dose of at 100 mg assessed as time during compound concentration exceeds MIC of 0.12500 ug/ml assuming 5% unbound compound concentration by one compartment human pharmacokinetic model; format: functional; how it was run: as §1
[8] = system: Mycobacterium tuberculosis; assay: fT>MIC for >= 1 log reduction in CFU count in Mycobacterium tuberculosis H37Rv in using simulated dose of at 400 mg assessed as time during compound concentration exceeds MIC of 0.12500 ug/ml assuming 5% unbound compound concentration by one compartment human pharmacokinetic model; format: functional
How it was run: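 Human steady-state simulation: one-compartment PK model fitted to patient data, chosen by AIC. Median PK parameters used to simulate total and free concentrations, assuming 5, 7, 10 or 15% unbound, for 100, 200 and 400 mg once daily. Free levels compared with MICs of 0.03125 to 0.25 µg/ml to give %T>MIC; T>MIC is the cumulative percentage of the dosing interval above MIC.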

[9] = system: Mycobacterium tuberculosis; assay: fT>MIC for >= 1 log reduction in CFU count in Mycobacterium tuberculosis H37Rv in using simulated dose of at 100 mg assessed as time during compound concentration exceeds MIC of 0.12500 ug/ml assuming 7% unbound compound concentration by one compartment human pharmacokinetic model; format: functional; how it was run: as §1
[10] = system: Mycobacterium tuberculosis; assay: fT>MIC for >= 1 log reduction in CFU count in Mycobacterium tuberculosis H37Rv in using simulated dose of at 100 mg assessed as time during compound concentration exceeds MIC of 0.12500 ug/ml assuming 15% unbound compound concentration by one compartment human pharmacokinetic model; format: functional; how it was run: as §1
[11] = system: Mycobacterium tuberculosis; assay: fT>MIC for >= 1 log reduction in CFU count in Mycobacterium tuberculosis H37Rv in using simulated dose of at 200 mg assessed as time during compound concentration exceeds MIC of 0.12500 ug/ml assuming 15% unbound compound concentration by one compartment human pharmacokinetic model; format: functional; how it was run: as §1
[12] = system: Mycobacterium tuberculosis; assay: fT>MIC for >= 1 log reduction in CFU count in Mycobacterium tuberculosis H37Rv in using simulated dose of at 100 mg assessed as time during compound concentration exceeds MIC of 0.25000 ug/ml assuming 7% unbound compound concentration by one compartment human pharmacokinetic model; format: functional; how it was run: as §1
[13] = system: Mycobacterium tuberculosis; assay: fT>MIC for >= 1 log reduction in CFU count in Mycobacterium tuberculosis H37Rv in using simulated dose of at 100 mg assessed as time during compound concentration exceeds MIC of 0.25000 ug/ml assuming 10% unbound compound concentration by one compartment human pharmacokinetic model; format: functional; how it was run: as §1
[14] = system: Mycobacterium tuberculosis; assay: fT>MIC for >= 1 log reduction in CFU count in Mycobacterium tuberculosis H37Rv in using simulated dose of at 200 mg assessed as time during compound concentration exceeds MIC of 0.25000 ug/ml assuming 10% unbound compound concentration by one compartment human pharmacokinetic model; format: functional; how it was run: as §1
[15] = system: Mycobacterium tuberculosis; assay: fT>MIC for >= 1 log reduction in CFU count in Mycobacterium tuberculosis H37Rv in using simulated dose of at 200 mg assessed as time during compound concentration exceeds MIC of 0.25000 ug/ml assuming 15% unbound compound concentration by one compartment human pharmacokinetic model; format: functional; how it was run: as §1
[16] = system: Mycobacterium tuberculosis; assay: Antimicrobial activity against Mycobacterium tuberculosis H37Rv infected in single po dosed BALB/c mouse assessed as reduction in lung CFU count; format: functional

Which results are given for O=[N+]([O-])c1cn2c(n1)OC[C@@H](OCc1ccc(OC(F)(F)F)cc1)C2 [PRETOMANID]?
Activity (Mus musculus): Non-toxic; fT>MIC [1]: 100%; fT>MIC [2]: 100%; fT>MIC [3]: 100%; fT>MIC [4]: 0%; fT>MIC [5]: 46%; fT>MIC [6]: 100%; fT>MIC [7]: 0%; fT>MIC [8]: 46%; fT>MIC [9]: 0%; fT>MIC [10]: 6%; fT>MIC [11]: 67%; fT>MIC [12]: 0%; fT>MIC [13]: 0%; fT>MIC [14]: 0%; fT>MIC [15]: 6%; MBC [16]: 100 mg/kg
